ChEMBL document CHEMBL3870349, “Novel 3-methylindoline inhibitors of EZH2: Design, synthesis and SAR” (Bioorg Med Chem Lett, 2017)
Values after ≈ are worked out from the molar mass of the structure shown.

Columns and labels:
[1] = target: Histone-lysine N-methyltransferase EZH2 (Homo sapiens, UniProt Q15910); assay: Inhibition of human wild type EZH2 using histone H3 as substrate after 1 hr in presence of 3H-SAM by filter paper detection analysis
Outline: (§1)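 Each HMT complex was incubated with 3H-SAM (tritiated S-adenosyl-L-methionine) and histone H3 as substrate. An IC50 curve was generated for each compound.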

[2] = target: Histone-lysine N-methyltransferase EZH2 (Homo sapiens, UniProt Q15910, Y641F); assay: Inhibition of human EZH2 Y641F mutant using histone H3 as substrate after 1 hr in presence of 3H-SAM by filter paper detection analysis; outline: as §1
[3] = target: T1, Histone-lysine N-methyltransferase EZH1 (Homo sapiens, UniProt Q92800); assay: Inhibition of human EZH1 complex using histone H3 as substrate after 1 hr in presence of 3H-SAM by filter paper detection analysis; outline: as §1
T1 sequence (Q92800 whole entry): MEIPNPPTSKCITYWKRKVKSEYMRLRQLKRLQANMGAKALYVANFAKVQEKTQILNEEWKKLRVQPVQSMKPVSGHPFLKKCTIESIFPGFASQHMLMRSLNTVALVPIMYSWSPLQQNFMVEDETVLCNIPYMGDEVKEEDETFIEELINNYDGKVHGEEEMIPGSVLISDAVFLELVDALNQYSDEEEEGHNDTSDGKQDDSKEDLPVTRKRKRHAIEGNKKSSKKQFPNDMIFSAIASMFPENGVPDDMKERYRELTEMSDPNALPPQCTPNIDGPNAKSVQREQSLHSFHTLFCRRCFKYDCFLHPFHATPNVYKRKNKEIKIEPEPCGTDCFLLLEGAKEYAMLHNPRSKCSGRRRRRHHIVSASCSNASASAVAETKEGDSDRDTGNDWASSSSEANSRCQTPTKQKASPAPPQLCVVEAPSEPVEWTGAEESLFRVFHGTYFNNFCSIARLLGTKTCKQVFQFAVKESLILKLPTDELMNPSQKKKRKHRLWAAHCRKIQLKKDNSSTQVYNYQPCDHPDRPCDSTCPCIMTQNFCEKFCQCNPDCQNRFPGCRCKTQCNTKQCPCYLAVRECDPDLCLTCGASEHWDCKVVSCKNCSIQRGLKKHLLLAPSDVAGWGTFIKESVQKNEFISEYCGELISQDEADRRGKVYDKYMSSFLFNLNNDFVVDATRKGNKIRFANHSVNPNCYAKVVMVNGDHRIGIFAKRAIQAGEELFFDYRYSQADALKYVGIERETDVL

[4] = Oxidative metabolic stability in human liver microsomes assessed as amount of parent compound remaining at 1 uM after 30 mins by LC-MS/MS; assay type: ADME; details: read-out: Stability
[5] = Oxidative metabolic stability in mouse liver microsomes assessed as amount of parent compound remaining at 1 uM after 30 mins by LC-MS/MS; assay type: ADME; details: read-out: Stability
[6] = Kinetic solubility of compound in PBS buffer at pH 7.4 after 1 hr by micro-plate nephelometric analysis; assay type: physicochemical; details: read-out: Kinetic_solubility

Chain of Histone-lysine N-methyltransferase EZH2 (Homo sapiens, UniProt Q15910) (Q15910 whole entry): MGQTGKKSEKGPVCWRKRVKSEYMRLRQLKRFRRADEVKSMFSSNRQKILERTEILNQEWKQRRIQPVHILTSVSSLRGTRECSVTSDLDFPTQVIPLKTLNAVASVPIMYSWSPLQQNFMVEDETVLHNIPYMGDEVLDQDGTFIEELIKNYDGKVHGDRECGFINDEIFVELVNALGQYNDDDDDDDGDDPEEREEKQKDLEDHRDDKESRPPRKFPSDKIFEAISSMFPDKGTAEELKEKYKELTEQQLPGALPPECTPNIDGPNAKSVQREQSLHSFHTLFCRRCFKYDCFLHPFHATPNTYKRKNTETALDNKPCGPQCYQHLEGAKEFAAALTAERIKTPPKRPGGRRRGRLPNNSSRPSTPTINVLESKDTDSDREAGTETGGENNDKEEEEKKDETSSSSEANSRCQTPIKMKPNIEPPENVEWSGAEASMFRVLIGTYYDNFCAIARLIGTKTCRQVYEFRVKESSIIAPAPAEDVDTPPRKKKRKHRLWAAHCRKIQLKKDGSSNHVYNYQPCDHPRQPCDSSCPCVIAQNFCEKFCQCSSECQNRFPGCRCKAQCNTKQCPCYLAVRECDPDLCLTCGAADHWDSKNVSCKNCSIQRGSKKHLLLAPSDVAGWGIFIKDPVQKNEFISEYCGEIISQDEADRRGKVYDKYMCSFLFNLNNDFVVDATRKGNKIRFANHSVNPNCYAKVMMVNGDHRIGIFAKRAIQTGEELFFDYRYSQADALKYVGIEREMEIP
Chain of Histone-lysine N-methyltransferase EZH2 (Homo sapiens, UniProt Q15910, Y641F) (Q15910 whole entry Y641F): as the sequence (Q15910 whole entry) above, with Y641F counted along it

| IC50 [1] [nM] | IC50 [2] [nM] | IC50 [3] [nM] | SMILES | further results |
| --- | --- | --- | --- | --- |
| 237 | – | – | Cc1cc(C)c(CNC(=O)c2cc(-c3ccc(CN4CCOCC4)cc3)cc3c2CCN3C2CCOCC2)c(=O)[nH]1 | – |
| 15700 | – | – | Cc1cc(C)c(CNC(=O)c2cc(C#N)cc3c2CCN3C2CCOCC2)c(=O)[nH]1 | – |
| 26600 | – | – | Cc1cc(C)c(CNC(=O)c2cc(C#N)cc3c2CCN3C(C)C)c(=O)[nH]1 | – |
| 88 | 478 | 7750 | Cc1cc(C)c(CNC(=O)c2cc(C#N)cc3c2C(C)CN3C(C)C)c(=O)[nH]1 (stereo in doubt; 27e1) | – |
| 27 | 185 | 4440 | Cc1cc(C)c(CNC(=O)c2cc(C#N)cc3c2C(C)CN3C2CCCC2)c(=O)[nH]1 (stereo in doubt; 28e1) | – |
| > 100000 | – | – | Cc1cc(C)c(CNC(=O)c2cc(C#N)cc3c2C(C)CN3C2CCCC2)c(=O)[nH]1 (stereo in doubt; 28e2) | – |
| 47 | 518 | 2710 | Cc1cc(C)c(CNC(=O)c2cc(-c3ccc(CN4CCOCC4)cc3)cc3c2C(C)CN3C(C)C)c(=O)[nH]1 (stereo in doubt; 30e1) | – |
| 24 | 902 | 2650 | Cc1cc(C)c(CNC(=O)c2cc(-c3ccc(CN4CCOCC4)cc3)cc3c2C(C)CN3C2CCCC2)c(=O)[nH]1 (stereo in doubt; 33e1) | – |
| 29 | 975 | 3340 | Cc1cc(C)c(CNC(=O)c2cc(-c3ccc(CN4CCOCC4)cc3)cc3c2C(C)CN3C2CCOCC2)c(=O)[nH]1 (stereo in doubt; 34e1) | remaining at 0.5 h, 1 µM [4]: 62%; remaining at 0.5 h, 1 µM [5]: 58%; solubility kinetic at 1 h [6]: 75 µM (≈ 42.8 µg/mL) |
| 17 | 304 | 1560 | Cc1cc(C)c(CNC(=O)c2cc(-c3cnc(N4CCNCC4)c4ccccc34)cc3c2C(C)CN3C2CCOCC2)c(=O)[nH]1 (stereo in doubt; 36e1) | – |
| 1080 | – | – | Cc1cc(C)c(CNC(=O)c2cc(-c3ccc(N4CCNCC4)nc3)cc3c2C(C)CN3C(C)C)c(=O)[nH]1 (stereo in doubt; 39e2) | – |
| 21 | 505 | 1350 | Cc1cc(C)c(CNC(=O)c2cc(-c3ccc(N4CCNCC4)nc3)cc3c2C(C)CN3C2CCCC2)c(=O)[nH]1 (stereo in doubt; 40e1) | – |
| 378 | – | – | Cc1cc(C)c(CNC(=O)c2cc(-c3ccc(N4CCNCC4)nc3)cc3c2C(C)CN3C2CCCC2)c(=O)[nH]1 (stereo in doubt; 40e2) | – |
| 2150 | – | – | Cc1cc(C)c(CNC(=O)c2cc(-c3ccc(N4CCNCC4)nc3)cc3c2C(C)CN3C2CCOCC2)c(=O)[nH]1 (stereo in doubt; 41e2) | – |
| 2160 | – | – | Cc1cc(C)c(CNC(=O)c2cc(-c3cnc(N4CCNCC4)nc3)cc3c2C(C)CN3C2CCOCC2)c(=O)[nH]1 (stereo in doubt; 45e2) | – |

More lines, now with the values behind:

| SMILES | IC50 [1] [nM] | IC50 [2] [nM] | IC50 [3] [nM] | further results |
| --- | --- | --- | --- | --- |
| Cc1cc(C)c(CNC(=O)c2cc(C#N)cc3c2CCN3C2CCCC2)c(=O)[nH]1 | 571 | – | – | – |
| Cc1cc(C)c(CNC(=O)c2cc(C#N)cc3c2C(C)CN3C(C)C)c(=O)[nH]1 (stereo in doubt; 27e2) | > 100000 | – | – | – |
| Cc1cc(C)c(CNC(=O)c2cc(-c3ccc(CN4CCOCC4)cc3)cc3c2C(C)CN3C(C)C)c(=O)[nH]1 (stereo in doubt; 30e2) | 4140 | – | – | – |
| Cc1cc(C)c(CNC(=O)c2cc(-c3ccc(CN4CCOCC4)cc3)cc3c2C(C)CN3CC2CC2)c(=O)[nH]1 (stereo in doubt; 31e1) | 375 | – | – | – |
| Cc1cc(C)c(CNC(=O)c2cc(-c3ccc(CN4CCOCC4)cc3)cc3c2C(C)CN3CC2CC2)c(=O)[nH]1 (stereo in doubt; 31e2) | 15200 | – | – | – |
| Cc1cc(C)c(CNC(=O)c2cc(-c3ccc(CN4CCOCC4)cc3)cc3c2C(C)CN3C2CCCC2)c(=O)[nH]1 (stereo in doubt; 33e2) | 448 | – | – | – |
| Cc1cc(C)c(CNC(=O)c2cc(-c3ccc(CN4CCOCC4)cc3)cc3c2C(C)CN3C2CCOCC2)c(=O)[nH]1 (stereo in doubt; 34e2) | 6980 | – | – | – |
| Cc1cc(C)c(CNC(=O)c2cc(-c3cnc(N4CCNCC4)c4ccccc34)cc3c2C(C)CN3C2CCOCC2)c(=O)[nH]1 (stereo in doubt; 36e2) | 540 | – | – | – |
| Cc1cc(C)c(CNC(=O)c2cc(-c3ccc(N4CCNCC4)nc3)cc3c2C(C)CN3C(C)C)c(=O)[nH]1 (stereo in doubt; 39e1) | 17 | 622 | 1870 | – |
| Cc1cc(C)c(CNC(=O)c2cc(-c3ccc(N4CCNCC4)nc3)cc3c2C(C)CN3C2CCOCC2)c(=O)[nH]1 (stereo in doubt; 41e1) | 11 | 578 | 1980 | remaining at 0.5 h, 1 µM [4]: 83%; remaining at 0.5 h, 1 µM [5]: 95%; solubility kinetic at 1 h [6]: 75 µM (≈ 41.8 µg/mL) |
| Cc1cc(C)c(CNC(=O)c2cc(-c3cnc(N4CCNCC4)nc3)cc3c2C(C)CN3C2CCOCC2)c(=O)[nH]1 (stereo in doubt; 45e1) | 98 | – | – | – |
| CCN(c1cc(-c2ccc(CN3CCOCC3)cc2)cc(C(=O)NCc2c(C)cc(C)[nH]c2=O)c1C)C1CCOCC1 [TAZEMETOSTAT] | – | – | – | remaining at 0.5 h, 1 µM [4]: 25%; remaining at 0.5 h, 1 µM [5]: 39%; solubility kinetic at 1 h [6]: 28 µM (≈ 16 µg/mL) |
